# Measurements published in paper PMC3494447 (British Journal of Cancer, 2012).
# Like-named read-outs stand apart in the source and are kept apart here.
# Tests used:
# [1] = Plasma pharmacokinetics of chemotherapy in absence or presence of axitinib; type: in vivo, human; conditions: for Plasma pharmacokinetic parameters (Cmax, AUC, clearance, volume of distribution) in the absence or presence of axitinib: comparison in words; for clearance: CL; for Vd: Vz; for half-life: t½
# advanced solid tumours = experiment: Best tumour response by RECIST 1.0; type: in vivo, human
# [2] = system: patients with advanced solid tumours; experiment: Haematologic laboratory abnormalities; type: in vivo, human; conditions: All grades; Total column = both chemotherapy cohorts
# human liver microsomes = conditions: in vitro, ref unpublished data; cited from earlier work
# [3] = system: patients with advanced NSCLC; conditions: phase II, single-agent axitinib, ref Schiller et al, 2009; cited from earlier work
# [4] = system: patients with advanced solid tumours; type: in vivo, human; conditions: for Dose-limiting toxicities: first cycle; for MTD of axitinib: continuously
# [5] = system: patients with advanced solid tumours; experiment: Safety: treatment-related adverse events; type: in vivo, human
# In short: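 Adverse events were monitored throughout in every patient given ≥1 dose and graded by CTCAE version 3.0. Physical examinations were done at baseline, on days 1, 8 and 15 of each cycle and 28 days after the last dose.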
# [6] = type: in vivo; conditions: human, plasma, oral; for AUC(0-t): AUC0-24, Mean (%CV); for Cmax / Vd/F / half-life: Mean (%CV); for Vd/F: Vz/F; for half-life: t½
# [7] = All grades, Total column = both chemotherapy cohorts
# [8] = grade >=3, across both treatment arms
# [9] = 5 mg b.i.d., axitinib 5 mg b.i.d. + gemcitabine/cisplatin, cycle 1 day 1
# [10] = 5 mg b.i.d., axitinib + paclitaxel/carboplatin, cycle 1 day 1, dose-normalised to 5 mg b.i.d.
# [11] = 5 mg b.i.d., axitinib alone, steady state, cohorts 1–3 pooled, dose-normalised to 5 mg b.i.d.
# [12] = 5 mg, axitinib alone 5 mg b.i.d., steady state, gemcitabine/cisplatin cohort
# [13] = carboplatin (+paclitaxel) + axitinib, cycle 1 day 1, PUF, n=12
# [14] = carboplatin (+paclitaxel) without axitinib, cycle 2 day 1, PUF, n=12
# [15] = human, plasma, intravenous, Mean (%CV), gemcitabine (+cisplatin) + axitinib, cycle 1 day 1, n=17
# [16] = human, plasma, intravenous, Mean (%CV), gemcitabine (+cisplatin) without axitinib, cycle 2, n=17
# [17] = human, plasma, intravenous, Mean (%CV), paclitaxel (+carboplatin) + axitinib, cycle 1 day 1, n=12
# [18] = human, plasma, intravenous, Mean (%CV), paclitaxel (+carboplatin) without axitinib, cycle 2 day 1, n=12
compound,measurement,setting,value
"O=c1ccn([C@@H]2O[C@H](CO)[C@@H](O)C2(F)F)c(=O)[nH]1 [dFdU, 2′,2′-difluorodeoxyuridine]","Plasma pharmacokinetic parameters (Cmax, AUC, clearance, volume of distribution) in the absence or presence of axitinib",[1],similar
"CNC(=O)c1ccccc1Sc1ccc2c(/C=C/c3ccccn3)n[nH]c2c1 [Axitinib, axitinib]","Objective responses, number of patients",advanced solid tumours; other tumour types,5 n
same,"Objective responses, number of patients",advanced solid tumours; patients with NSCLC,5 n
same,"Objective responses, number of patients",advanced solid tumours; patients with melanoma,2 n
same,"Objective responses, number of patients",advanced solid tumours; patients with ovarian cancer,3 n
same,"Anaemia, haematologic laboratory abnormality",[2],48 (100) n (%)
same,"Leukopenia, haematologic laboratory abnormality",[2],46 (95.8) n (%)
same,"Lymphopenia, haematologic laboratory abnormality",[2],40 (83.3) n (%)
same,"Neutropenia, haematologic laboratory abnormality",[2],46 (95.8) n (%)
same,"Thrombocytopenia, haematologic laboratory abnormality",[2],43 (89.6) n (%)
same,Enzymes mediating axitinib metabolism,human liver microsomes,"primarily mediated by CYP3A4 and to a lesser extent by CYP1A2, CYP2C19 and UDP-glucuronosyltransferase 1A1"
same,median OS,[3],14.8 months
same,Dose-limiting toxicities,[4]; axitinib 5 mg b.i.d. with gemcitabine/cisplatin,fatigue
same,Dose-limiting toxicities,"[4]; cohort 1, axitinib lead-in 1 mg b.i.d., with paclitaxel/carboplatin",None
same,Dose-limiting toxicities,"[4]; cohort 2, axitinib lead-in 3 mg b.i.d., with paclitaxel/carboplatin",None
same,Dose-limiting toxicities,"[4]; cohort 3, axitinib 5 mg b.i.d., with paclitaxel/carboplatin",Febrile neutropenia (n=1)
same,Dose-limiting toxicities,"[4]; cohort 3, axitinib 5 mg b.i.d., with paclitaxel/carboplatin, listed as axitinib",febrile neutropenia
same,MTD of axitinib,[4]; with cisplatin 80 mg m^-2 (day 1) and gemcitabine 1250 mg m^-2 (days 1 and 8),5 mg b.i.d.
same,MTD of axitinib,[4]; with paclitaxel 200 mg m^-2 and carboplatin AUC 6 mg min ml^-1,5 mg b.i.d.
same,Grade >=3 haemoptysis,[5]; 12 patients with squamous cell NSCLC,No grade⩾3 haemoptysis occurred
same,"Decreased appetite, treatment-related AE",[5]; [7],7 (14.3) n (%)
same,"Diarrhoea, treatment-related AE",[5]; [7],17 (34.7) n (%)
same,"Dizziness, treatment-related AE",[5]; [7],5 (10.2) n (%)
same,"Dysgeusia, treatment-related AE",[5]; [7],6 (12.2) n (%)
same,"Dysphonia, treatment-related AE",[5]; [7],7 (14.3) n (%)
same,"Epistaxis, treatment-related AE",[5]; [7],8 (16.3) n (%)
same,"Fatigue, treatment-related AE",[5]; [7],14 (28.6) n (%)
same,"Hand–foot syndrome, treatment-related AE",[5]; [7],9 (18.4) n (%)
same,"Headache, treatment-related AE",[5]; [7],7 (14.3) n (%)
same,"Hypertension, treatment-related AE",[5]; [7],18 (36.7) n (%)
same,"Nausea, treatment-related AE",[5]; [7],8 (16.3) n (%)
same,"Proteinuria, treatment-related AE",[5]; [7],10 (20.4) n (%)
same,"Rash, treatment-related AE",[5]; [7],7 (14.3) n (%)
same,Anaemia reported as treatment-related AE,"[5]; Grade 3/4, all patients",2.0%
same,Leukopenia reported as treatment-related AE,"[5]; Grade 3/4, all patients",2.0%
same,Treatment-related diarrhoea,"[5]; all grades, all 49 patients",34.7%
same,Treatment-related fatigue,"[5]; all grades, all 49 patients",28.6%
same,Treatment-related hypertension,"[5]; all grades, all 49 patients",36.7%
same,Grade 5 treatment-related AEs,[5]; all patients,No cases
same,Grade >=3 haemoptysis,[5]; all patients,No cases
same,Patients with axitinib dose reduced,[5]; gemcitabine/cisplatin cohort,28.6%
same,Patients with axitinib dosing interrupted,[5]; gemcitabine/cisplatin cohort,66.7%
same,Treatment-related fatigue,[5]; [8],10.2%
same,Treatment-related hypertension,[5]; [8],10.2%
same,Patients with axitinib dose reduced,[5]; paclitaxel/carboplatin cohorts,35.7%
same,Patients with axitinib dosing interrupted,[5]; paclitaxel/carboplatin cohorts,35.7%
same,AUC(0-t),[6]; [9],444 ng·h/mL
same,AUC(0-t),[6]; [10],535 ng·h/mL
same,AUC(0-t),[6]; [11],404 ng·h/mL
same,Cmax,"[6]; 5 mg b.i.d., axitinib 5 mg b.i.d. + gemcitabine/cisplatin, cycle 1 day 1, n=20",41.7 ng/mL
same,Cmax,"[6]; 5 mg b.i.d., axitinib + paclitaxel/carboplatin, cycle 1 day 1, cohorts 1–3 pooled, dose-normalised to 5 mg b.i.d., n=12",46 ng/mL
same,Cmax,"[6]; 5 mg b.i.d., axitinib alone, steady state, cycle 1 day –1, cohorts 1–3 pooled, dose-normalised to 5 mg b.i.d., n=12",39 ng/mL
same,Vd/F,[6]; [9],168 L
same,Vd/F,[6]; [10],133 L
same,Vd/F,[6]; [11],108 L
same,half-life,[6]; [9],160 min
same,AUC(0-t),[6]; [12],416 ng·h/mL
same,Cmax,"[6]; 5 mg, axitinib alone 5 mg b.i.d., steady state, gemcitabine/cisplatin cohort, n=20",41 ng/mL
same,Vd/F,[6]; [12],157 L
same,half-life,[6]; [12],161 min
same,half-life,"[6]; axitinib + paclitaxel/carboplatin, cycle 1 day 1",162 min
"N.N.O=C([O-])C1(C(=O)[O-])CCC1.[Pt+2] [Carboplatin, carboplatin]","CL, Mean (%CV)",[1]; [13],13.7 (31) l h^−1
same,"Vz, Mean (%CV)",[1]; [13],44.8 (15) l
same,"t½, Mean (%CV)",[1]; [13],2.44 (29) h
same,"CL, Mean (%CV)",[1]; [14],12.6 (32) l h^−1
same,"Vz, Mean (%CV)",[1]; [14],45.2 (18) l
same,"t½, Mean (%CV)",[1]; [14],2.62 (21) h
same,"Plasma pharmacokinetic parameters (Cmax, AUC, clearance, volume of distribution) in the absence or presence of axitinib",[1],similar
"Nc1ccn([C@@H]2O[C@H](CO)[C@@H](O)C2(F)F)c(=O)n1 [Gemcitabine, 2′,2′-difluorodeoxycytidine]","Plasma pharmacokinetic parameters (Cmax, AUC, clearance, volume of distribution) in the absence or presence of axitinib",[1],similar
same,AUC(0-inf),"[1]; human, plasma, intravenous",11700 ng·h/mL
same,clearance,[1]; [15],3620 mL/min
same,clearance,[1]; [16],3730 mL/min
same,Vd,[1]; [15],95.5 L
same,Vd,[1]; [16],91.5 L
"CC(=O)O[C@H]1C(=O)[C@@]2(C)[C@H]([C@H](OC(=O)c3ccccc3)[C@]3(O)C[C@H](OC(=O)[C@H](O)[C@@H](NC(=O)c4ccccc4)c4ccccc4)C(C)=C1C3(C)C)[C@]1(OC(C)=O)CO[C@@H]1C[C@@H]2O [Paclitaxel, paclitaxel]","Plasma pharmacokinetic parameters (Cmax, AUC, clearance, volume of distribution) in the absence or presence of axitinib",[1],similar
same,clearance,[1]; [17],303 mL/min
same,clearance,[1]; [18],360 mL/min
same,Cmax,"[1]; human, plasma, intravenous, Cmax, Mean (%CV), paclitaxel (+carboplatin) + axitinib, cycle 1 day 1, plasma, n=12",7180 ng/mL
same,Vd,[1]; [17],229 L
same,Vd,[1]; [18],285 L
same,half-life,[1]; [17],518 min
same,half-life,[1]; [18],502 min
